# Laboratory results from ChEMBL document CHEMBL4152188, “Design, synthesis and biological evaluation of C(4) substituted monobactams as antibacterial agents against multidrug-resistant Gram-negative bacteria” (Eur J Med Chem, 2018).
# Assays:
# Type in all cases: functional
# Klebsiella pneumoniae [1] = assay: Selectivity index, ratio of MIC for against KPC-2 producing Klebsiella pneumoniae isolate 212423 to MIC for against KPC-2 producing Klebsiella pneumoniae isolate 212423 in presence of BPL
# Escherichia coli [2] = assay: Antibacterial activity against extended-spectrum beta-lactamase producing Escherichia coli isolate 208687 after 18 hrs in presence of BPL by CLSI broth microdilution method; settings: isolate 208687, 18 h
# In short: (§1)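 CLSI broth microdilution against clinical isolates (ESBL E. coli, KPC-2 MDR K. pneumoniae, IMP-4 MDR P. aeruginosa; five per species). Iron limitation: Mueller-Hinton broth supplemented with 16 mg/liter 2,2'-bipyridyl to complex iron and induce iron uptake systems. Read-out: MIC.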
# Pseudomonas aeruginosa [3] = assay: Antibacterial activity against IMP-4 producing Pseudomonas aeruginosa isolate 209471 after 18 hrs by CLSI broth microdilution method; settings: isolate 209471, 18 h
# Klebsiella pneumoniae [4] = assay: Selectivity index, ratio of MIC for against KPC-2 producing Klebsiella pneumoniae isolate 212229 to MIC for against KPC-2 producing Klebsiella pneumoniae isolate 212229 in presence of BPL
# Pseudomonas aeruginosa [5] = assay: Antibacterial activity against IMP-4 producing Pseudomonas aeruginosa isolate 208247 after 18 hrs by CLSI broth microdilution method; settings: isolate 208247, 18 h
# Klebsiella pneumoniae [6] = assay: Antibacterial activity against KPC-2 producing Klebsiella pneumoniae isolate 212423 after 18 hrs by CLSI broth microdilution method; settings: isolate 212423, 18 h
# Klebsiella pneumoniae [7] = assay: Antibacterial activity against KPC-2 producing Klebsiella pneumoniae isolate 212423 after 18 hrs in presence of BPL by CLSI broth microdilution method; settings: isolate 212423, 18 h; in short: as §1
# Klebsiella pneumoniae [8] = assay: Antibacterial activity against KPC-2 producing Klebsiella pneumoniae isolate 209632 after 18 hrs in presence of BPL by CLSI broth microdilution method; settings: isolate 209632, 18 h; in short: as §1
# Klebsiella pneumoniae [9] = assay: Selectivity index, ratio of MIC for against KPC-2 producing Klebsiella pneumoniae isolate 212232 to MIC for against KPC-2 producing Klebsiella pneumoniae isolate 212232 in presence of BPL
# Klebsiella pneumoniae [10] = assay: Selectivity index, ratio of MIC for against KPC-2 producing Klebsiella pneumoniae isolate 209632 to MIC for against KPC-2 producing Klebsiella pneumoniae isolate 209632 in presence of BPL
# Escherichia coli [11] = assay: Antibacterial activity against extended-spectrum beta-lactamase producing Escherichia coli isolate 212648 after 18 hrs by CLSI broth microdilution method; settings: isolate 212648, 18 h
# Escherichia coli [12] = assay: Antibacterial activity against extended-spectrum beta-lactamase producing Escherichia coli isolate 106342 after 18 hrs in presence of BPL by CLSI broth microdilution method; settings: isolate 106342, 18 h; in short: as §1
# Klebsiella pneumoniae [13] = assay: Antibacterial activity against KPC-2 producing Klebsiella pneumoniae isolate 212232 after 18 hrs by CLSI broth microdilution method; settings: isolate 212232, 18 h
# Pseudomonas aeruginosa [14] = assay: Antibacterial activity against IMP-4 producing Pseudomonas aeruginosa isolate 207272 after 18 hrs by CLSI broth microdilution method; settings: isolate 207272, 18 h
# Pseudomonas aeruginosa [15] = assay: Antibacterial activity against IMP-4 producing Pseudomonas aeruginosa isolate 208247 after 18 hrs in presence of BPL by CLSI broth microdilution method; settings: isolate 208247, 18 h; in short: as §1
# Pseudomonas aeruginosa [16] = assay: Selectivity index, ratio of MIC for against IMP-4 producing Pseudomonas aeruginosa isolate 207272 to MIC for against IMP-4 producing Pseudomonas aeruginosa isolate 207272 in presence of BPL
# Escherichia coli [17] = assay: Selectivity index, ratio of MIC for against extended-spectrum beta-lactamase producing Escherichia coli isolate 212648 to MIC for extended-spectrum beta-lactamase producing Escherichia coli isolate 212648 in presence of BPL
# Pseudomonas aeruginosa [18] = assay: Antibacterial activity against IMP-4 producing Pseudomonas aeruginosa isolate 207272 after 18 hrs in presence of BPL by CLSI broth microdilution method; settings: isolate 207272, 18 h; in short: as §1
# Escherichia coli [19] = assay: Antibacterial activity against Escherichia coli isolate 210737 after 18 hrs in presence of BPL by CLSI broth microdilution method; settings: isolate 210737, 18 h; in short: as §1
# Klebsiella pneumoniae [20] = assay: Antibacterial activity against KPC-2 producing Klebsiella pneumoniae isolate 209735 after 18 hrs in presence of BPL by CLSI broth microdilution method; settings: isolate 209735, 18 h; in short: as §1
# Escherichia coli [21] = assay: Selectivity index, ratio of MIC for against extended-spectrum beta-lactamase producing Escherichia coli isolate 106342 to MIC for extended-spectrum beta-lactamase producing Escherichia coli isolate 106342 in presence of BPL
# Escherichia coli [22] = assay: Antibacterial activity against extended-spectrum beta-lactamase producing Escherichia coli isolate 106342 after 18 hrs by CLSI broth microdilution method; settings: isolate 106342, 18 h
# Escherichia coli [23] = assay: Selectivity index, ratio of MIC for against Escherichia coli isolate 210737 to MIC for Escherichia coli isolate 210737 in presence of BPL
# Klebsiella pneumoniae [24] = assay: Antibacterial activity against KPC-2 producing Klebsiella pneumoniae isolate 212232 after 18 hrs in presence of BPL by CLSI broth microdilution method; settings: isolate 212232, 18 h; in short: as §1
# Klebsiella pneumoniae [25] = assay: Antibacterial activity against KPC-2 producing Klebsiella pneumoniae isolate 209735 after 18 hrs by CLSI broth microdilution method; settings: isolate 209735, 18 h
# Pseudomonas aeruginosa [26] = assay: Antibacterial activity against IMP-4 producing Pseudomonas aeruginosa isolate 209321 after 18 hrs in presence of BPL by CLSI broth microdilution method; settings: isolate 209321, 18 h; in short: as §1
# Pseudomonas aeruginosa [27] = assay: Selectivity index, ratio of MIC for against IMP-4 producing Pseudomonas aeruginosa isolate 209471 to MIC for against IMP-4 producing Pseudomonas aeruginosa isolate 209471 in presence of BPL
# Escherichia coli [28] = assay: Selectivity index, ratio of MIC for against extended-spectrum beta-lactamase producing Escherichia coli isolate 208687 to MIC for extended-spectrum beta-lactamase producing Escherichia coli isolate 208687 in presence of BPL
# Klebsiella pneumoniae [29] = assay: Selectivity index, ratio of MIC for against KPC-2 producing Klebsiella pneumoniae isolate 209735 to MIC for against KPC-2 producing Klebsiella pneumoniae isolate 209735 in presence of BPL
# Pseudomonas aeruginosa [30] = assay: Antibacterial activity against IMP-4 producing Pseudomonas aeruginosa isolate 212886 after 18 hrs in presence of BPL by CLSI broth microdilution method; settings: isolate 212886, 18 h; in short: as §1
# Klebsiella pneumoniae [31] = assay: Antibacterial activity against KPC-2 producing Klebsiella pneumoniae isolate 209632 after 18 hrs by CLSI broth microdilution method; settings: isolate 209632, 18 h
# Pseudomonas aeruginosa [32] = assay: Selectivity index, ratio of MIC for against IMP-4 producing Pseudomonas aeruginosa isolate 208247 to MIC for against IMP-4 producing Pseudomonas aeruginosa isolate 208247 in presence of BPL
# Pseudomonas aeruginosa [33] = assay: Selectivity index, ratio of MIC for against IMP-4 producing Pseudomonas aeruginosa isolate 209321 to MIC for against IMP-4 producing Pseudomonas aeruginosa isolate 209321 in presence of BPL
# Pseudomonas aeruginosa [34] = assay: Antibacterial activity against IMP-4 producing Pseudomonas aeruginosa isolate 209321 after 18 hrs by CLSI broth microdilution method; settings: isolate 209321, 18 h
# Escherichia coli [35] = assay: Antibacterial activity against Escherichia coli isolate 210737 after 18 hrs by CLSI broth microdilution method; settings: isolate 210737, 18 h
# Escherichia coli [36] = assay: Antibacterial activity against extended-spectrum beta-lactamase producing Escherichia coli isolate 212648 after 18 hrs in presence of BPL by CLSI broth microdilution method; settings: isolate 212648, 18 h; in short: as §1
# Escherichia coli [37] = assay: Antibacterial activity against extended-spectrum beta-lactamase producing Escherichia coli isolate 208687 after 18 hrs by CLSI broth microdilution method; settings: isolate 208687, 18 h
# Pseudomonas aeruginosa [38] = assay: Selectivity index, ratio of MIC for against IMP-4 producing Pseudomonas aeruginosa isolate 212886 to MIC for against IMP-4 producing Pseudomonas aeruginosa isolate 212886 in presence of BPL
# Escherichia coli [39] = assay: Antibacterial activity against extended-spectrum beta-lactamase producing Escherichia coli isolate 209285 after 18 hrs in presence of BPL by CLSI broth microdilution method; settings: isolate 209285, 18 h; in short: as §1
# Klebsiella pneumoniae [40] = assay: Antibacterial activity against KPC-2 producing Klebsiella pneumoniae isolate 212229 after 18 hrs by CLSI broth microdilution method; settings: isolate 212229, 18 h
# Escherichia coli [41] = assay: Selectivity index, ratio of MIC for against extended-spectrum beta-lactamase producing Escherichia coli isolate 209285 to MIC for extended-spectrum beta-lactamase producing Escherichia coli isolate 209285 in presence of BPL
# Escherichia coli [42] = assay: Antibacterial activity against extended-spectrum beta-lactamase producing Escherichia coli isolate 209285 after 18 hrs by CLSI broth microdilution method; settings: isolate 209285, 18 h
# Pseudomonas aeruginosa [43] = assay: Antibacterial activity against IMP-4 producing Pseudomonas aeruginosa isolate 212886 after 18 hrs by CLSI broth microdilution method; settings: isolate 212886, 18 h
# Klebsiella pneumoniae [44] = assay: Antibacterial activity against KPC-2 producing Klebsiella pneumoniae isolate 212229 after 18 hrs in presence of BPL by CLSI broth microdilution method; settings: isolate 212229, 18 h; in short: as §1
# Pseudomonas aeruginosa [45] = assay: Antibacterial activity against IMP-4 producing Pseudomonas aeruginosa isolate 209471 after 18 hrs in presence of BPL by CLSI broth microdilution method; settings: isolate 209471, 18 h; in short: as §1
structure (smiles),measurement,setting,value
CC(C)C(O/N=C(\C(=O)NC1C(=O)N(S(=O)(=O)O)C12CCCC2)c1csc(N)n1)c1cc(=O)c(O)cn1O (stereo not given),Selectivity Index,Klebsiella pneumoniae [1],2
same,MIC,Escherichia coli [2],0.5 µg/mL
same,MIC,Pseudomonas aeruginosa [3],32 µg/mL
same,Selectivity Index,Klebsiella pneumoniae [4],4
same,MIC,Pseudomonas aeruginosa [5],16 µg/mL
same,MIC,Klebsiella pneumoniae [6],2 µg/mL
same,MIC,Klebsiella pneumoniae [7],1 µg/mL
same,MIC,Klebsiella pneumoniae [8],1 µg/mL
same,Selectivity Index,Klebsiella pneumoniae [9],4
same,Selectivity Index,Klebsiella pneumoniae [10],8
same,MIC,Escherichia coli [11],4 µg/mL
same,MIC,Escherichia coli [12],0.5 µg/mL
same,MIC,Klebsiella pneumoniae [13],4 µg/mL
same,MIC,Pseudomonas aeruginosa [14],16 µg/mL
same,MIC,Pseudomonas aeruginosa [15],8 µg/mL
same,Selectivity Index,Pseudomonas aeruginosa [16],1
same,Selectivity Index,Escherichia coli [17],4
same,MIC,Pseudomonas aeruginosa [18],16 µg/mL
same,MIC,Escherichia coli [19],0.25 µg/mL
same,MIC,Klebsiella pneumoniae [20],1 µg/mL
same,Selectivity Index,Escherichia coli [21],4
same,MIC,Escherichia coli [22],2 µg/mL
same,Selectivity Index,Escherichia coli [23],2
same,MIC,Klebsiella pneumoniae [24],1 µg/mL
same,MIC,Klebsiella pneumoniae [25],4 µg/mL
same,MIC,Pseudomonas aeruginosa [26],16 µg/mL
same,Selectivity Index,Pseudomonas aeruginosa [27],2
same,Selectivity Index,Escherichia coli [28],2
same,Selectivity Index,Klebsiella pneumoniae [29],4
same,MIC,Pseudomonas aeruginosa [30],16 µg/mL
same,MIC,Klebsiella pneumoniae [31],8 µg/mL
same,Selectivity Index,Pseudomonas aeruginosa [32],2
same,Selectivity Index,Pseudomonas aeruginosa [33],1
same,MIC,Pseudomonas aeruginosa [34],16 µg/mL
same,MIC,Escherichia coli [35],0.5 µg/mL
same,MIC,Escherichia coli [36],1 µg/mL
same,MIC,Escherichia coli [37],1 µg/mL
same,Selectivity Index,Pseudomonas aeruginosa [38],1
same,MIC,Escherichia coli [39],0.5 µg/mL
same,MIC,Klebsiella pneumoniae [40],4 µg/mL
same,Selectivity Index,Escherichia coli [41],2
same,MIC,Escherichia coli [42],1 µg/mL
same,MIC,Pseudomonas aeruginosa [43],16 µg/mL
same,MIC,Klebsiella pneumoniae [44],1 µg/mL
same,MIC,Pseudomonas aeruginosa [45],16 µg/mL
